System: HL-60
Test: Cytotoxicity against human HL60 cells after 72 hrs by MTT assay
Assay type: functional, cell-based
Conditions: HL-60, 72 h
How it was run: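 HL-60 leukemia cells kept in RPMI 1640 with 10% fetal bovine serum, L-glutamine, 100 units/mL penicillin and 100 μg/mL streptomycin. Cells at 3 × 10^4 cells/mL exposed continuously to compound for 72 h. Growth read by MTT reduction. IC50 (50% inhibition) calculated from each compound's dose–response curve.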

Structure (SMILES)	IC50 [µM]
CC(C)CCC(O)[C@@H](C)[C@@]1(O)[C@@H](O[C@@H]2OC[C@H](O)[C@H](O[C@@H]3OC[C@@H](O)[C@H](O)[C@H]3O)[C@H]2O)C[C@H]2[C@@H]3CC=C4C[C@@H](O)CC[C@]4(C)[C@H]3CC[C@@]21C (some centres not stated)	8.3
CC(C)CCC(=O)[C@@H](C)[C@@]1(O)[C@@H](O[C@@H]2OC[C@H](O)[C@H](O[C@@H]3OC[C@@H](O[C@@H]4O[C@H](CO)[C@@H](O)[C@H](O)[C@H]4O)[C@H](O)[C@H]3O)[C@H]2O)C[C@H]2[C@@H]3CC=C4C[C@@H](O)CC[C@]4(C)[C@H]3CC[C@@]21C	> 10

— ChEMBL document CHEMBL1150225, “Cytotoxic cholestane glycosides from the bulbs of Ornithogalum saundersiae” (J Nat Prod, 2001)
